Reference: publication PMC11789357 (Journal of Translational Medicine, 2025)

Key:
[1] = Single-dose PK study in healthy BALB/c mice; format: in vivo, mouse; conditions: SC 0.08 mg/kg single dose
In short: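 Female BALB/c mice received a single sc injection of test compound or peptide dimer. Blood was sampled at several times over 14 days, and serum drug level was measured by MSD immunoassay. Mean concentration–time curves gave Tmax, Cmax, t1/2, AUC0-t, AUC0-∞ and MRT.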

BaF3-hEPOR cells = assay: Western blot of EPOR downstream signaling; format: cell-based, murine; conditions: 10 min treatment, monitored 4 days
In short: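 They were exposed 10 min, pelleted, and resuspended in EPO-free medium. Lysates were taken at 0 min, 30 min, 1 h, 4 h and 1–4 days. Western blots on 4–20% gels were probed for p-ERK1/2 and p-STAT5.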

UT-7 cells [2] = assay: CellTiter-Glo cell proliferation / survival assay; format: cell-based, human; conditions: medium without EPO; matched doses 1000 ng/mL (20 nM) vs 4 U/mL, 200 ng/mL (4 nM) vs 0.8 U/mL
[3] = molecular target: EPOR extracellular domain-IgFc construct (UniProt P19235); assay: SPR
UT-7 cells [4] = conditions: ref [21], [23]; cited from earlier work

Sequence of UniProt P19235 (P19235 25-250): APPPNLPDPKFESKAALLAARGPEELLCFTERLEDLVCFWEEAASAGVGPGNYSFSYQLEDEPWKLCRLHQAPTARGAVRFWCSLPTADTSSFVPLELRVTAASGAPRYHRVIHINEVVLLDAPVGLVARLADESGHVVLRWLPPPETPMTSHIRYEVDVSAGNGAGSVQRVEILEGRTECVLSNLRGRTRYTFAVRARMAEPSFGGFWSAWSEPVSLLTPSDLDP

With `CC(=O)NCC(=O)NCC(=O)N[C@H](C(=O)N[C@@H](Cc1ccc(O)cc1)C(=O)N[C@@H](CO)C(=O)N[C@H]1CSSC[C@@H](C(=O)N[C@@H](CCCNC(=N)N)C(=O)N2CCC[C@H]2C(=O)N[C@@H](CCC(N)=O)C(=O)N[C@@H](CCCNC(=N)N)C(=O)NCC(=O)NCCC(=O)N[C@@H](CCCCNC(=O)CN(CC(=O)NCCCC[C@H](NC(=O)CCNC(=O)CNC(=O)[C@H](CCCNC(=N)N)NC(=O)[C@H](CCC(N)=O)NC(=O)[C@@H]2CCCN2C(=O)[C@H](CCCNC(=N)N)NC(=O)[C@@H]2CSSC[C@H](NC(=O)[C@H](CO)NC(=O)[C@H](Cc3ccc(O)cc3)NC(=O)[C@@H](NC(=O)CNC(=O)CNC(C)=O)[C@@H](C)O)C(=O)N[C@@H](Cc3c[nH]cn3)C(=O)N[C@@H](Cc3ccccc3)C(=O)NCC(=O)N[C@@H](C)C(=O)N[C@@H](CC(C)C)C(=O)N[C@@H]([C@@H](C)O)C(=O)N[C@@H](Cc3c[nH]c4ccccc34)C(=O)N[C@@H](C(C)C)C(=O)N2)C(N)=O)C(=O)CCN)C(N)=O)NC(=O)[C@H](C(C)C)NC(=O)[C@H](Cc2c[nH]c3ccccc23)NC(=O)[C@H]([C@@H](C)O)NC(=O)[C@H](CC(C)C)NC(=O)[C@H](C)NC(=O)CNC(=O)[C@H](Cc2ccccc2)NC(=O)[C@H](Cc2c[nH]cn2)NC1=O)[C@@H](C)O` [Peptide dimer] the “Serum concentration” value [1] was “mostly below detection limits” and the “Phosphorylation levels of ERK1/2 MAPK and STAT5 after withdrawal” value (BaF3-hEPOR cells) was “showed a decline”.
For “rHuEPO (ESPO 3000): recombinant human erythropoietin product ESPO 3000, Kyowa Kirin”, the “UT-7 cell proliferation under continuous treatment” value (UT-7 cells [2]) was “maintained cell proliferation over 7 consecutive days of treatment” and the “Phosphorylation levels of ERK1/2 MAPK and STAT5 after withdrawal” value (BaF3-hEPOR cells) was “showed a decline”.
For Pegmolesatide (peptide), the Kd [3] was 0.28 nM.
In the case of “rHuEPO: recombinant human erythropoietin, as cited from literature”, the “Rate of internalization of the rHuEPO-receptor complex” value (UT-7 cells [4]) is listed as 3.6 per hour and the “Time to lysosomal degradation post-internalization” value (UT-7 cells [4]) is listed as 15 to 20 min.
